High-throughput results (PubChem)
TRPC4 PAM: positive allosteric modulators of TRPC4, primary screen, cell-based, mouse TRPC4beta, HEK293 mu-opioid, Fluo-4 calcium; Short transient receptor potential channel 4 (Mus musculus), Q9QUQ5; DAMGO EC20, Fluo-4 Ca2+ flux; hits give high values; B-score at 10 µM; 310,000 tested, 0.42% active; AID 2227, 2009;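 active means B-score of calcium response area above 5 SD of library B-scores, with initial fluorescence ratio within 5 SD of library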
Target sequence (Q9QUQ5 whole entry, looked up): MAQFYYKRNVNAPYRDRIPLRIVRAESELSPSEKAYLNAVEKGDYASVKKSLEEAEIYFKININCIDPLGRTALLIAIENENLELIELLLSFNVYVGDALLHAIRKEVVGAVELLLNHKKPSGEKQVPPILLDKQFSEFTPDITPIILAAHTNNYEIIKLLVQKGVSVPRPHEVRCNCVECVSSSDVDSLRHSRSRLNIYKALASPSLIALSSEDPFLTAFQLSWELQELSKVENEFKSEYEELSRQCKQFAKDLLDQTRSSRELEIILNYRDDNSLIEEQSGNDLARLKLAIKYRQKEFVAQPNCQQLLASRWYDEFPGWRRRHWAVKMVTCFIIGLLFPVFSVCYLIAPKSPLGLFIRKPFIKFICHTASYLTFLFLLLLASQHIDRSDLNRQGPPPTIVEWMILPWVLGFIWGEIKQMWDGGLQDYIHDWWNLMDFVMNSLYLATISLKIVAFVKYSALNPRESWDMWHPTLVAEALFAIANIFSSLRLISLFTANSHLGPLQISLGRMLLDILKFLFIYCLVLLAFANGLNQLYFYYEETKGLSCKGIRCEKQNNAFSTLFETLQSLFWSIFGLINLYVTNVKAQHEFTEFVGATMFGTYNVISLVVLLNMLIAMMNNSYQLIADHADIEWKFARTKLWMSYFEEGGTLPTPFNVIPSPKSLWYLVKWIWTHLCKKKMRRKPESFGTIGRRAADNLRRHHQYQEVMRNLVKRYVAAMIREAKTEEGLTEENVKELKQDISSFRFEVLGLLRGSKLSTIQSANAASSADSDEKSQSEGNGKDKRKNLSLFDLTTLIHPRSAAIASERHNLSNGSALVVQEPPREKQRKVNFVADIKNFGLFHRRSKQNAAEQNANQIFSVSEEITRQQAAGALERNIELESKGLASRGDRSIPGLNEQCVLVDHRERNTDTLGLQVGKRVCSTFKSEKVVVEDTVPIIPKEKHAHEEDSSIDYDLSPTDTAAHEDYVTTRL
TRPC4 agonist: activators of mouse TRPC4 channel, primary screen, Fluo4 calcium, HEK293 TRPC4beta/mu-opioid cells. B-score at 10 µM. 310,000 tested, 0.49% active. AID 2237, 2010. Short transient receptor potential channel 4 (Mus musculus), Q9QUQ5. Fluo4 calcium fluorescence; hits give high values;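 active means B-score above 5 SD of library B-scores, and initial fluorescence ratio not above library mean plus 5 SD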;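 further: positive B-score marks a calcium rise read as TRPC4 activation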
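Assay system – TRPC4beta and mu-opioid receptor HEK293 stable cells · Measured by – Fluo4 fluorescence, kinetic · Schedule – dye loading 45 min room temperature, 110 s kinetic read · Read-out – B-scored integrated calcium fluorescence ratio · Controls – buffer and maximal DAMGO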
TRPC4 inh: inhibitors of mouse TRPC4 channel, primary screen, Fluo4 calcium, HEK293 TRPC4beta/mu-opioid cells. B-score at 10 µM. Short transient receptor potential channel 4 (Mus musculus), Q9QUQ5. DAMGO-evoked Fluo4 calcium flux; hits give low values. 300,000 tested, 0.39% active;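 active means B-score over 3 SD under the library average, no early fluorescence shift, positive overall ratio signal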
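Assay system – HEK293 line stably carrying TRPC4beta and mu-opioid receptor · Doses – single dose · Detection – Fluo4 calcium-dye fluorescence, kinetic read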
TRPC6 inhibitor: mouse TRPC6 channel inhibitors, primary screen, cell-based, HEK293, membrane potential dye; B-score at 10 µM; ACh-evoked depolarization; hits give low values; AID 2553, 2010; Short transient receptor potential channel 6 (Mus musculus), Q61143; 310,000 tested, 1.1% active;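 active means B-score under library mean minus 3 SD, initial fluorescence not abnormally high, positive integrated signal ratio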;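 further: B-score derived from integrated fluorescence ratio over the kinetic read; more negative B-score means stronger inhibition of depolarization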
TRPC6 act: mouse TRPC6 channel activators, primary screen, cell-based, HEK293, membrane potential dye. HEK293-TRPC6 membrane potential dye fluorescence; hits give high values. B-score at 10 µM. 310,000 tested, 0.13% active. AID 2550, 2010;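 active means B-score of the integrated fluorescence ratio above library mean plus 3 SD, and starting fluorescence ratio within library mean plus 5 SD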;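 further: higher score means more depolarization so channel activation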
TRPC4 spec 2: second selectivity test of TRPC6 inhibitors: effect on mouse TRPC4. HEK293 TRPC4/MOR, membrane potential dye fluorescence; channel activated by saturating DAMGO dose. inhibition, % at 10 µM. 920 tested, 42% active. shares compounds with TRPC6 inhibitor. AID 2776;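 active means compounds whose fluorescence signal differed from control wells by over 3 SD, either direction, in both duplicate plates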
TRPC4 spec: mouse TRPC4 modulation by TRPC6 hits, confirmation, selectivity assay for TRPC6 inhibitor project, cell-based, HEK293 TRPC4/mu-opioid, membrane potential dye; shares compounds with TRPC6 inhibitor; membrane potential fluorescence; activity change, negative = inhibition, % at 10 µM; 920 tested, 61% active;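 active means rise or fall in signal beyond 3 SD of buffer-only wells in both replicate plates, either sign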;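 further: integrated kinetic ratio of fluorescence range over baseline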
HEK293 MPD ctr 2-1: nonspecific membrane potential effects, parental HEK293, confirmation, counter-screen for TRPC6 inhibitor project, cell-based, second counter screen | signal change vs control, % at 10 µM | parental HEK293 membrane potential dye fluorescence; maximal acetylcholine challenge after compound addition | 920 tested, 31% active | shares compounds with TRPC6 inhibitor;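 active means membrane potential signal moving either way by over 3 SD of the maximum-effect control, in both duplicate plates, meaning non-specific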
HEK293 MPD ctr-1: membrane potential modulation in parental HEK293, confirmation, counter-screen for TRPC6 inhibitor project, cell-based. shares compounds with TRPC6 inhibitor. parental HEK293 membrane potential dye fluorescence. membrane potential signal change, % at 10 µM. 920 tested, 60% active;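 active means membrane potential signal shifting up or down by more than 3 SD of buffer-only wells, on both duplicate plates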
HEK293 MPD ctr-2: parental HEK293 membrane potential modulation, confirmation, counter-screen for TRPC6 modulator project, cell-based; 2,400 tested, 51% active; AID 488924, 2010; membrane potential dye fluorescence; membrane potential signal change, % at 10 µM; shares compounds with TRPC6 inhibitor;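 active means membrane potential signal moves up or down beyond 5 SD from buffer-only wells, on both duplicate plates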
HEK293 MPD ctr 2-2: parental HEK293 nonspecific activity of TRPC6 modulators, second screen; shares compounds with TRPC6 inhibitor; membrane potential dye fluorescence; after compound, maximal acetylcholine stimulation; inhibition, % at 10 µM; 2,400 tested, 14% active; AID 488926;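 active means membrane potential signal drops by more than 5 SD from the mean control signal, in both duplicate plates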
TRPC4 ctr mod: TRPC4 modulation by TRPC6 hit compounds, confirmation, selectivity assay for TRPC6 modulator project, cell-based, HEK293 TRPC4/mu-opioid, membrane potential dye, mouse; membrane potential fluorescence; shares compounds with TRPC6 inhibitor; 2,400 tested, 69% active; percent change from control (negative = decrease, positive = increase), % at 10 µM;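 active means membrane potential signal moved up or down beyond 5 SD of buffer control wells, in both duplicate plates, actives on both sides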
TRPC4/MOR inh 2: second check of whether TRPC6 modulators also affect mouse TRPC4 | HEK293 TRPC4/mu-opioid, membrane potential dye fluorescence; stimulated with maximal-effect DAMGO | 2,400 tested, 55% active | AID 488928 | shares compounds with TRPC6 inhibitor | inhibition, % at 10 µM;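 active means drop in membrane potential signal beyond 5 SD of the control wells in both duplicate plates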;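 further: TRPC4 counter screen for TRPC6 hits run under conditions tuned for TRPC6 not TRPC4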
TRPC6 block conf: mouse TRPC6 channel inhibitors, confirmation, HEK293 cells, membrane potential dye, duplicate. ACh-evoked depolarization. 3,300 tested, 43% active. inhibition, % at 10 µM. AID 488960, 2010. shares compounds with TRPC6 inhibitor;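 active means fluorescence ratio falls more than 5 SD below the full-stimulation control mean, in both duplicate runs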;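 further: integrated fluorescence ratio of peak minus minimum over baseline after agonist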
TRPC6 act confirm: mouse TRPC6 channel activators, confirmation, HEK293 cells, membrane potential dye, duplicate. shares compounds with TRPC6 inhibitor. HEK293-TRPC6 membrane potential dye fluorescence, FDSS. activation, % at 10 µM. 2,800 tested, 11% active. AID 488961, 2010;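 active means ratio signal rise beyond 5 SD above unstimulated control wells' mean, seen in both duplicate runs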
Large screens that a line does not name were inactive (follow-up assays come after a bar, where shown). In the library only some 2.3% were active in any assay of this set; here they are far more common.

N=c1c(C(=O)NC2CCCC2)cc2c(=O)n3ccccc3nc2n1Cc1ccccc1	TRPC6 inhibitor -5.2 | HEK293 MPD ctr-2 -170% | HEK293 MPD ctr 2-2 inactive | TRPC4 ctr mod -34% | TRPC4/MOR inh 2 48% | TRPC6 block conf inactive | TRPC6 act confirm inactive
CN1CCN(Cc2cccc(Oc3ccc(Cl)cc3)c2)CC1	TRPC4 PAM 19
COc1cc2c(cc1OC)C(c1ccccc1)=NCC2	none
Cc1cccc[n+]1CC(=O)N1c2ccccc2Sc2ccccc21	TRPC6 inhibitor -11 | TRPC4 spec 2 inactive | TRPC4 spec inactive | HEK293 MPD ctr 2-1 -11.5% | HEK293 MPD ctr-1 inactive | TRPC6 block conf 93.2% | TRPC6 act confirm inactive
Cc1cc(N2CCOCC2)nc2ccc(NC(=S)N3CCCCC3C)cc12 (stereo not drawn)	none
Cc1ccc(S(=O)(=O)n2c(N)nc3ccccc32)cc1	TRPC6 inhibitor -8.4 | TRPC4 spec 2 inactive | TRPC4 spec inactive | HEK293 MPD ctr 2-1 38% | HEK293 MPD ctr-1 inactive | TRPC6 block conf 64% | TRPC6 act confirm inactive
COc1cccc(C2SCC(=O)N2c2ccc(C)cc2)c1OC (stereo not drawn)	TRPC6 inhibitor -5.6 | HEK293 MPD ctr-2 inactive | HEK293 MPD ctr 2-2 inactive | TRPC4 ctr mod 8.0% | TRPC4/MOR inh 2 inactive | TRPC6 block conf 66% | TRPC6 act confirm inactive
CC(=O)Nc1ccc(S(=O)(=O)N2CCN(c3cc(C)nc4ccccc34)CC2)cc1	TRPC6 inhibitor -7.75 | HEK293 MPD ctr-2 -267.0% | HEK293 MPD ctr 2-2 inactive | TRPC4 ctr mod -45.0% | TRPC4/MOR inh 2 70.0% | TRPC6 block conf 45.5% | TRPC6 act confirm inactive
CCOC(=O)c1c2n(c3c(NCc4ccccc4)ncnc13)CCCC2	TRPC6 inhibitor -5.2 | HEK293 MPD ctr-2 -94% | HEK293 MPD ctr 2-2 66% | TRPC4 ctr mod -16% | TRPC4/MOR inh 2 46% | TRPC6 block conf 54% | TRPC6 act confirm inactive
CCn1c(/C=C/c2ccccc2)nc2ccccc21	none
COc1ccc(CCn2c(=N)c(C(=O)NC3CCCC3)cc3c(=O)n4ccccc4nc32)cc1OC	TRPC6 inhibitor -5.2 | HEK293 MPD ctr-2 -154% | HEK293 MPD ctr 2-2 inactive | TRPC4 ctr mod -33% | TRPC4/MOR inh 2 52% | TRPC6 block conf 42% | TRPC6 act confirm inactive
CN1CCN(S(=O)(=O)c2ccc(-c3ccc(Cl)cc3)cc2)CC1	none
COCCCn1c(SCC(=O)c2ccccc2)nc2ccccc2c1=O	none
Brc1cc2c(cc1CN1CCc3ccccc3C1)OCO2	TRPC6 inhibitor -7.3 | TRPC4 spec 2 inactive | TRPC4 spec inactive | HEK293 MPD ctr 2-1 inactive | HEK293 MPD ctr-1 inactive | TRPC6 block conf inactive | TRPC6 act confirm inactive
COc1ccc(Cn2c(=N)c(C(=O)NCC3CCCO3)cc3c(=O)n4ccccc4nc32)cc1 (stereo not drawn)	TRPC6 inhibitor -6.5 | HEK293 MPD ctr-2 inactive | HEK293 MPD ctr 2-2 inactive | TRPC4 ctr mod -10% | TRPC4/MOR inh 2 36% | TRPC6 block conf 44% | TRPC6 act confirm inactive
CN1CCC(=O)N([C@H](CSc2ccccc2)Cc2ccccc2)CC1	none
C/C=C/n1ccnc1CC(O)(c1ccccc1)c1ccc(C)cc1 (stereo not drawn)	none
OC(CCN1CCOCC1)(c1ccc(Cl)cc1)C1CCCCC1 (stereo not drawn)	TRPC6 inhibitor -5.7 | HEK293 MPD ctr-2 149% | HEK293 MPD ctr 2-2 inactive | TRPC4 ctr mod 26% | TRPC4/MOR inh 2 45% | TRPC6 block conf 44% | TRPC6 act confirm inactive
CC1(C)CC(=O)C(=C2SCCCS2)C(=O)C1	none
COC(=O)c1ccc(NC2(C#N)C(=O)Nc3ccccc32)cc1 (stereo not drawn)	TRPC6 inhibitor -8.5 | TRPC4 spec 2 inactive | TRPC4 spec inactive | HEK293 MPD ctr 2-1 inactive | HEK293 MPD ctr-1 inactive | TRPC6 block conf 88%
CCCCc1ccc(/C(C)=N/Nc2cc(N3CCOCC3)nc(C)n2)cc1	TRPC6 inhibitor -5.23 | HEK293 MPD ctr-2 inactive | HEK293 MPD ctr 2-2 inactive | TRPC4 ctr mod inactive | TRPC4/MOR inh 2 inactive | TRPC6 block conf inactive | TRPC6 act confirm inactive
